Experimental data reported in ChEMBL document CHEMBL4017511, “Discovery of Fragment-Derived Small Molecules for in Vivo Inhibition of Ketohexokinase (KHK)” (J Med Chem, 2017).
In brackets after ≈: the same amount, converted by molar mass. Activity calls are given as the source filed them. No cut-off for these calls is given here.

Assays:
[1] = target: Cytochrome P450 3A4 (Homo sapiens, UniProt P08684); test: Inhibition of human CYP3A4 at 3 uM; assay type: ADME
[2] = Apparent permeability in RRCK cells by LC-MS/MS analysis; assay type: ADME, cell-based, Canis lupus familiaris, MDCKII-LE; details: dog, MDCK
[3] = tested on: Rattus norvegicus; test: In vivo inhibition of KHK-C in po dosed Sprague-Dawley rat assessed as decrease in F1P levels in liver administered for 1 hr followed by bolus fructose administration measured 2 mins after iv infusion by LC/MS analysis; assay type: functional
Summary of the method: (§1)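 Male Sprague Dawley rats (~200 g, jugular-cannulated) were fasted 16 h and given oral compound as a 0.5% methylcellulose nano-milled suspension. After 1 h they received an i.v. fructose bolus of 500 mg/kg over 20 s, and were decapitated 2 min later. Liver and kidney F1P was quantified by ion-exchange LC/MS/MS against a 13C-xylitol internal standard. ED50 from a four-parameter fit; n = 7-8.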

[4] = target: Voltage-gated inwardly rectifying potassium channel KCNH2 (Homo sapiens, UniProt Q12809); test: Inhibition of human ERG
[5] = Octanol/water partition coefficient, log D of the compound at pH 7.4 by shake-flask method; assay type: physicochemical
Summary of the method: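 LogD measured by shake-flask octanol:water partition at pH 7.4.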

[6] = tested on: Rattus norvegicus; test: Oral bioavailability in rat at 5 mg/kg; assay type: ADME, organism-based; details: in vivo
[7] = Apparent clearance in human liver microsomes; assay type: ADME, microsome; details: read-out: CLH(app)
[8] = Fraction unbound in human plasma at 10 uM measured at 2 to 24 hrs by equilibrium dialysis method; assay type: ADME, cell-free
[9] = tested on: HepG2; test: Cytotoxicity against human HepG2 cells up to 300 uM after 72 hrs; assay type: cell-based; details: hepg2, 72 h
Summary of the method: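 HepG2 cells incubated with compound at concentrations up to 300 µM for 72 hours to assess toxicity.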

[10] = tested on: Rattus norvegicus; test: AUClast in rat at 5 mg/kg, po; assay type: ADME, organism-based; design: dose 5 mg/kg, route oral, time 0 - last; details: in vivo
[11] = target: Cytochrome P450 2C9 (Homo sapiens, UniProt P11712); test: Inhibition of human CYP2C9 at 3 uM; assay type: ADME
[12] = target: Cytochrome P450 2D6 (Homo sapiens, UniProt P10635); test: Inhibition of human CYP2D6 at 3 uM; assay type: ADME
[13] = target: T1, Ketohexokinase (Homo sapiens, UniProt P50053)
T1 sequence (P50053 whole entry): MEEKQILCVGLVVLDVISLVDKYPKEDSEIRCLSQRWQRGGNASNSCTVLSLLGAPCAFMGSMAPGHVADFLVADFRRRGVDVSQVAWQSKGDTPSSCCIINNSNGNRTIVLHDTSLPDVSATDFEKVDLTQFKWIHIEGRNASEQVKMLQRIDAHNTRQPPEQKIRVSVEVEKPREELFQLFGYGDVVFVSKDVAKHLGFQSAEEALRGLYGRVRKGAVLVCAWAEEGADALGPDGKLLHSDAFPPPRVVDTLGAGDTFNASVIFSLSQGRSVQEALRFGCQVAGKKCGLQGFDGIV

[14] = Cmax in rat at 5 mg/kg; assay type: ADME, organism-based; design: dose 5 mg/kg; details: in vivo
[15] = target: Cytochrome P450 2C19 (Homo sapiens, UniProt P33261); test: Inhibition of human CYP2C19 at 3 uM; assay type: ADME
[16] = tested on: Salmonella typhimurium; test: Genotoxicity in Salmonella typhimurium by Ames test; assay type: toxicity; details: salmonella enterica subsp. enterica serovar typhimurium
[17] = Half life in rat at 1 mg/kg, iv; assay type: ADME, organism-based; details: in vivo
Summary of the method: (§2)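 Rat PK following a 1 mg/kg intravenous dose; systemic clearance, volume of distribution and effective half-life derived from plasma exposure.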

[18] = tested on: Rattus norvegicus; test: In vivo inhibition of fructose metabolism in po dosed Sprague-Dawley rat assessed as increase in plasma fructose level administered for 1 hr followed by oral bolus fructose administration measured after 2 mins by LC/MS analysis; assay type: functional, organism-based
Summary of the method: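 Fasted (16 h) non-cannulated male Sprague Dawley rats were dosed orally with compound in a 0.5% methylcellulose nano-milled suspension. One hour later they received 2 g/kg oral fructose. Tail-vein K2EDTA plasma was methanol-extracted with 13C6-fructose internal standard and analysed by HILIC LC-MS/MS; n = 6-8.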

[19] = Thermodynamic solubility of compound at pH 7.4; assay type: physicochemical; details: buffer, read-out: Therm_solubility
Summary of the method: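 Thermodynamic solubility determined at pH 7.4.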

[20] = Volume of distribution in rat at 1 mg/kg, iv; assay type: ADME, organism-based; details: in vivo; summary of the method: as §2
[21] = target: T2, Cytochrome P450 1A2 (Homo sapiens, UniProt P05177); test: Inhibition of human CYP1A2 at 3 uM; assay type: ADME
T2 sequence (P05177 whole entry): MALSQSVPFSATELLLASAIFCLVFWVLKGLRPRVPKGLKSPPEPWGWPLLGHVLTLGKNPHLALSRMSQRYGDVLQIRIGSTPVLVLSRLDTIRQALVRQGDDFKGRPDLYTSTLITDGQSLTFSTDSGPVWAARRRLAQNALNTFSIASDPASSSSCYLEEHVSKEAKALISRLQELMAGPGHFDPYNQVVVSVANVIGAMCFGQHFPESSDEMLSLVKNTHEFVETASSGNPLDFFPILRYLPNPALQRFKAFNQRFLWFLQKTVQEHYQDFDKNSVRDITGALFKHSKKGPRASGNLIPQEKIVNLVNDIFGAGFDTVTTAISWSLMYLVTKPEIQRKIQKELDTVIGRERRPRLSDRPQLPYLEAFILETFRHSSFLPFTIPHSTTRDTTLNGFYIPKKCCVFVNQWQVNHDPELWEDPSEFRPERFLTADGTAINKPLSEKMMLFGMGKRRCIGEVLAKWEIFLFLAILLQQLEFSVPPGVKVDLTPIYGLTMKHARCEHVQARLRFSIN

[22] = target: T3, Ketohexokinase (Rattus norvegicus, UniProt Q02974); test: Inhibition of recombinant rat N-terminal His-tagged KHK expressed in Escherichia coli BL21(DE3) using fructose as substrate incubated for 30 mins followed by ATP addition measured for 30 mins by pyruvate kinase-lactate dehydrogenase coupled enzyme assay
T3 sequence (Q02974 whole entry): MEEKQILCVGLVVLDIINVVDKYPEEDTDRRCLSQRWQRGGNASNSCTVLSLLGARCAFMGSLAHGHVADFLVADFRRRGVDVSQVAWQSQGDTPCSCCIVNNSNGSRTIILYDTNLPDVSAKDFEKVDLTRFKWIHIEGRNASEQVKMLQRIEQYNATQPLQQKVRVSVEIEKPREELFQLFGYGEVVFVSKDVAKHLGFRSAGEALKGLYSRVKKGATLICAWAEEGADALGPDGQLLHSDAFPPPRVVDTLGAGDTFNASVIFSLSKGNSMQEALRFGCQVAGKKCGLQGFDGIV
Summary of the method: (§3)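 Thrombin-cleaved (His-tag removed) human or rat KHK at 10 nM, preincubated 30 min at room temperature with compound (11-point series, 2.5% DMSO). Started with 0.2 mM ATP; NADH A340 read kinetically for 30 min. IC50 from nonlinear fit of percent inhibition; mean of replicates.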

[23] = Apparent clearance in rat liver microsomes; assay type: ADME, microsome; details: read-out: CLH(app)
[24] = target: T1, Ketohexokinase; remark: listed apart in the source
[25] = target: T4, Cytochrome P450 2C8 (Homo sapiens, UniProt P10632); test: Inhibition of human CYP2C8 at 3 uM; assay type: ADME
T4 sequence (P10632 whole entry): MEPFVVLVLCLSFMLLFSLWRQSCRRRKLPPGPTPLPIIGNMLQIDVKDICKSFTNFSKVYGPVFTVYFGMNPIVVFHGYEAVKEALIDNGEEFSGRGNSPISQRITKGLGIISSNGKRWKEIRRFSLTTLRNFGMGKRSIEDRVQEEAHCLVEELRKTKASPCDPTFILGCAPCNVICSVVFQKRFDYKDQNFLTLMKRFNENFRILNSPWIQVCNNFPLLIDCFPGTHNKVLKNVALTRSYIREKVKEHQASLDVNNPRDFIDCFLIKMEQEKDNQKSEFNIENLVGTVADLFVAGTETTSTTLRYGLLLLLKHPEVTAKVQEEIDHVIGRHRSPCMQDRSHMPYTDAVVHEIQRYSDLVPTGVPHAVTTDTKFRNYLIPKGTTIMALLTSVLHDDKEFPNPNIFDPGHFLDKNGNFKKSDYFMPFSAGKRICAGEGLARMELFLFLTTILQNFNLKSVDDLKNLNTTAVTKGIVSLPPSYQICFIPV

[26] = tested on: Rattus norvegicus; test: Time required for plasma concentration to reach above in vitro rat KHK IC50 in rat at 150 mg/kg, po
Summary of the method: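 Rats dosed orally at 150 mg/kg as a nanocrystal suspension (1% polyvinylpyrrolidone / 0.025% sodium lauryl sulfate / 1% pluronic).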

[27] = tested on: Rattus norvegicus; test: In vivo inhibition of KHK-C in po dosed Sprague-Dawley rat assessed as decrease in F1P levels in kidney administered for 1 hr followed by bolus fructose administration measured 2 mins after iv infusion by LC/MS analysis; assay type: functional; summary of the method: as §1
[28] = target: T1, Ketohexokinase; test: Inhibition of recombinant human N-terminal His-tagged KHK expressed in Escherichia coli BL21(DE3) using fructose as substrate incubated for 30 mins followed by ATP addition measured for 30 mins by pyruvate kinase-lactate dehydrogenase coupled enzyme assay; details: read-out: IC50; summary of the method: as §3
[29] = target: T5, Ketohexokinase (Homo sapiens) (UniProt P50053); test: Inhibition of recombinant full length human His-tagged KHK expressed in Escherichia coli BL21(DE3) using at 240 uM by 1D NMR-STD spectroscopic method
T5 sequence (whole entry): T1 sequence (P50053 whole entry)
Summary of the method: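 Full-length His-tagged human KHK (tag retained) at 5 μM in 50 mM Tris-d, 100 mM NaCl, 2 mM TCEP-d, 5% glycerol-d, pH 7.5, 298 K. AMP-PMP at 240 μM served as positive control. Saturation-transfer difference NMR used 512 scans and 3 s Gaussian on/off-resonance saturation. Binding was called from positive difference signals, with ligands assigned against each fragment's 1D 1H reference spectrum.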

[30] = target: T1, Ketohexokinase; test: Binding affinity to full length recombinant human biotin-labeled KHK by SPR assay
Summary of the method: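 Full-length biotinylated KHK captured on a streptavidin sensor (7000-8000 RU). Run buffer was 50 mM HEPES pH 7.4, 150 mM NaCl, 0.01% P20, 500 µM TCEP, 3% DMSO at 25 °C. Eleven 2-fold concentrations from 300 µM top, stop-flow with 60 s association and ≥120 s dissociation. Data double-referenced and DMSO-corrected; KD by steady-state affinity fit, n=1.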

[31] = tested on: Rattus norvegicus; test: Unbound Cmax in rat at 300 mg/kg, po; assay type: ADME, organism-based; details: in vivo
Summary of the method: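 Rats given 300 mg/kg orally in 0.25% HPC-SL/0.05% DOSS vehicle. Free plasma concentrations determined; mean ± SD, n = 3 per data point.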

[32] = Rattus norvegicus, Sprague-Dawley

Sequence of Voltage-gated inwardly rectifying potassium channel KCNH2 (Q12809 whole entry): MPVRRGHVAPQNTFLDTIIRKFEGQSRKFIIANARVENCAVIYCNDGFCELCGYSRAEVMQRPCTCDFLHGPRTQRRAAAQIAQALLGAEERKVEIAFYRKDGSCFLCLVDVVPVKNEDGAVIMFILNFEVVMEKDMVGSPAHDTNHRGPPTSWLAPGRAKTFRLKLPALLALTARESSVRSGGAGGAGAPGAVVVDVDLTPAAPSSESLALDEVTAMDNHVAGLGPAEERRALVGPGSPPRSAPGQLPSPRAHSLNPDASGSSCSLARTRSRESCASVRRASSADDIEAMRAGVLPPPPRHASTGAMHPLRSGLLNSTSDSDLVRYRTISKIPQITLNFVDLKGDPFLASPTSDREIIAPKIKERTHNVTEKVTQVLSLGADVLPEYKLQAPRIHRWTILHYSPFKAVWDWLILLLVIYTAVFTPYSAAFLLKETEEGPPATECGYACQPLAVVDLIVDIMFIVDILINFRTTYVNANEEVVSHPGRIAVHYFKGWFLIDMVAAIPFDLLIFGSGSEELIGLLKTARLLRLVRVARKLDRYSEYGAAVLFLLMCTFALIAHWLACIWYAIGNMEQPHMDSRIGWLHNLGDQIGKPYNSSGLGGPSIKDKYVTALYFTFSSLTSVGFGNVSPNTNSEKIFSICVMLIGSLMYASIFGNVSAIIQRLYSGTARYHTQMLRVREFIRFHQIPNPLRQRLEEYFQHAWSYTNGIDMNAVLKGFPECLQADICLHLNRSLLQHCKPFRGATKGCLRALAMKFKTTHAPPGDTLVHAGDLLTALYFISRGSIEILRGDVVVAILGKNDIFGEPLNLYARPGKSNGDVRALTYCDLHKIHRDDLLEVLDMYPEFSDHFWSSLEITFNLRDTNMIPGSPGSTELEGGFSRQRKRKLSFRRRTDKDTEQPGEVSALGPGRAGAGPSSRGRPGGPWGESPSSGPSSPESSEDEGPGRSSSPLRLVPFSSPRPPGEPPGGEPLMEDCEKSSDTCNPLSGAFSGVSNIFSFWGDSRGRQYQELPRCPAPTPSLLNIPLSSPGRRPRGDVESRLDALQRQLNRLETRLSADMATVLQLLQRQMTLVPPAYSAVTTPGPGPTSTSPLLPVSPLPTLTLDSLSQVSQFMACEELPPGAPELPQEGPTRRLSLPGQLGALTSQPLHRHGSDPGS
Sequence of Cytochrome P450 2C9 (P11712 whole entry): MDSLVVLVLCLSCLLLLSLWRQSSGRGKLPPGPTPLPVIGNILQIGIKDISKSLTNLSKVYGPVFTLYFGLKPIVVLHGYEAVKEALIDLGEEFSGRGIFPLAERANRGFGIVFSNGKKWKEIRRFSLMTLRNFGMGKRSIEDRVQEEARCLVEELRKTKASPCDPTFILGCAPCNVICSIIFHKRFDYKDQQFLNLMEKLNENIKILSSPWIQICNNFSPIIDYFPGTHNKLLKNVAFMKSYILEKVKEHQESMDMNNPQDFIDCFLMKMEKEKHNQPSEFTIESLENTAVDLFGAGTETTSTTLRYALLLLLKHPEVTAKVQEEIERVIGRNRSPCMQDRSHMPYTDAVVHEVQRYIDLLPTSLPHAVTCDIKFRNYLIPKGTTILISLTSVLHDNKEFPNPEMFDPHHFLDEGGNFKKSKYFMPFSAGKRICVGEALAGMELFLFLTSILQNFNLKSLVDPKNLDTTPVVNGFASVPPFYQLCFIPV
Sequence of Cytochrome P450 2D6 (P10635 whole entry): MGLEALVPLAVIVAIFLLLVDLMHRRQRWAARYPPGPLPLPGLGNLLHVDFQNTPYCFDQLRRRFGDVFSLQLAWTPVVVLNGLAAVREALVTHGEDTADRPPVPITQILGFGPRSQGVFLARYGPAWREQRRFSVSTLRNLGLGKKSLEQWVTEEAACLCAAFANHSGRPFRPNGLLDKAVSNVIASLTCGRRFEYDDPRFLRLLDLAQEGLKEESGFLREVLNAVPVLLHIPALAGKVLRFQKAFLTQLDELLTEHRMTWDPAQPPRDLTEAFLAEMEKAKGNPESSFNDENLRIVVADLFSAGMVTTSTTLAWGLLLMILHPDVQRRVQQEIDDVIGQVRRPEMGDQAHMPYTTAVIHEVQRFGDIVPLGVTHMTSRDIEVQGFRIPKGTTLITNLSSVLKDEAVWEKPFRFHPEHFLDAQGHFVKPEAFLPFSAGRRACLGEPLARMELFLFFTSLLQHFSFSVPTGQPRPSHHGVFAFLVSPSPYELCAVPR
Sequence of Cytochrome P450 3A4 (P08684 whole entry): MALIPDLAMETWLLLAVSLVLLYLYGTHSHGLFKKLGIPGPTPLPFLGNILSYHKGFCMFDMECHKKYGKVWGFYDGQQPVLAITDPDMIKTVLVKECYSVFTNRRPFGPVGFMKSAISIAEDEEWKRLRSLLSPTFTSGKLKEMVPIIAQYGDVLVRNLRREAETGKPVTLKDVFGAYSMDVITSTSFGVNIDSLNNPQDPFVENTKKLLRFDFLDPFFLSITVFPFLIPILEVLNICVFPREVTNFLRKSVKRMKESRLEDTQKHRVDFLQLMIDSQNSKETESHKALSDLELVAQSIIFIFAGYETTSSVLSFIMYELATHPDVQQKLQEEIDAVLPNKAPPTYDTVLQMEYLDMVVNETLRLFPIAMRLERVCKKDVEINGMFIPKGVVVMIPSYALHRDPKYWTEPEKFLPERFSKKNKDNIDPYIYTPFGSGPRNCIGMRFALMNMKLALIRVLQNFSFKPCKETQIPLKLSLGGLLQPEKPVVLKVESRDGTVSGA
Sequence of Cytochrome P450 2C19 (P33261 whole entry): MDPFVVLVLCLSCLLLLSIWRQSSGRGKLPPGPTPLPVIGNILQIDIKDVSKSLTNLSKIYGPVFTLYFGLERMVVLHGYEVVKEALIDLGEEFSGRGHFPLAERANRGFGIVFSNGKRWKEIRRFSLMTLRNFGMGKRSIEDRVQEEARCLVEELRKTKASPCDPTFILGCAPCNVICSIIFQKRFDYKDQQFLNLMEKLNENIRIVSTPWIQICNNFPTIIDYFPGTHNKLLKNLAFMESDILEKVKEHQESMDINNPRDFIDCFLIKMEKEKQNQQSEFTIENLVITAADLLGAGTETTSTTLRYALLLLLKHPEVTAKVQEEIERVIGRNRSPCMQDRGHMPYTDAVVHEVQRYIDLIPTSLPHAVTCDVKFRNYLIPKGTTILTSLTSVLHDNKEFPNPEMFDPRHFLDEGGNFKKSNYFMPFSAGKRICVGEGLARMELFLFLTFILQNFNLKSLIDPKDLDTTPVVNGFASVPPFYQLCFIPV

C[C@]1(O)CCN(c2nc(N3C[C@H](O)[C@@H](O)C3)cc(C(F)(F)F)c2C#N)C1
inhibition (INH) [1]: Not Active
Papp [2]: 3.5 ×10⁻⁶ cm/s
inhibition [3]: Dose-dependent effect
pED50 [3]: 1.48
ED50 [3, 32]: 30 mg/kg
inhibition (INH) [4]: Not Active
logD [5]: 2.2
F [6]: 45%
microsomal CLint [7]: < 8 µL/min/mg
fraction unbound at 10 µM [8]: 0.13
Activity [9]: Non-Toxic
AUClast [10]: 14500 ng·h/mL
inhibition (INH) [11]: Not Active
inhibition (INH) [12]: Not Active
IC50 [13]: 390 nM
Cmax [14]: 2940 ng/mL
inhibition (INH) [15]: Not Active
Activity [16]: Non-Toxic
half-life [17]: 1.2 h
inhibition [18]: Dose-dependent effect
solubility thermodynamic [19]: 503 µM (≈ 187 µg/mL)
Vd [20]: 1.38 L/kg
inhibition (INH) [21]: Not Active
IC50 ([22]; read-out: IC50): 340 nM
IC50 ([22]; read-out: pIC50 (converted)): 501 nM
microsomal CLint [23]: < 8 µL/min/mg
IC50 [24]: 316 nM
inhibition (INH) [25]: Not Active
Time [26]: 14 h
inhibition [27]: Dose-dependent effect
pED50 [27]: 1.2
ED50 [27, 32]: 15.7 mg/kg

N#Cc1c(C(F)(F)F)cc(N2CCN(CCO)CC2)nc1N1CCCC(CO)C1 (configuration not stated)
IC50 [28]: 16800 nM

Cc1cc(C)c(C#N)c(N2CCOCC2)n1
inhibition [29]: Active
Kd [30]: 62000 nM
IC50 [28]: 319000 nM

C[C@]1(O)CCN(c2c(C#N)c(C(F)(F)F)nc3cc[nH]c23)C1
Papp [2]: 14 ×10⁻⁶ cm/s
logD [5]: 2.2
microsomal CLint [7]: < 8 µL/min/mg
fraction unbound at 10 µM [8]: 0.032
fCmax [31]: 1.3 µM
solubility thermodynamic [19]: 147 µM (≈ 45.6 µg/mL)
IC50 ([22]; read-out: IC50): 640 nM
IC50 [28]: 670 nM

C[C@]1(O)CCN(c2nc(N3CCN(CCO)CC3)cc(C(F)(F)F)c2C#N)C1
logD [5]: 2.2
microsomal CLint [7]: 14 µL/min/mg
IC50 [28]: 1030 nM
